Data from ChEMBL document CHEMBL4251543, “Identification of potent tricyclic prodrug S1P1 receptor modulators” (Medchemcomm, 2017).

Columns and labels:
[1] = target: Sphingosine 1-phosphate receptor 1 (Homo sapiens, UniProt P21453); test: Agonist activity at human S1P1 receptor expressed in CHO cell membranes after 45 mins by [35S]GTPgammaS binding assay; type: functional
How it was run: (§1)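 Membranes from S1P1/CHO or EDG3-Ga15-bla HEK293T cells (final protein 3 µg/well) incubated with compound (11-point, 3-fold dilution) and [35S]GTP 0.2 nM final in 20 mM HEPES pH 7.5, 10 mM MgCl2, 150 mM NaCl, 1 mM EGTA, 1 mM DTT, 10 µM GDP, 0.1% fatty acid free BSA, 10 µg/ml saponin, 45 min at room temperature. Filter capture, scintillation counting; EC50 taken at 50% of each compound's Ymax.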

Rattus norvegicus [2] = test: Immunosuppressive activity in Lewis rat assessed as reduction in blood lymphocytes count at 2 mg/kg, po after 4 hrs relative to control; type: functional; design: scale not given: the % may be the effect or the level left
How it was run: (§2)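 Oral dosing in Lewis rats, with PEG300 as vehicle, given as solution or suspension adjusted for free test article if salt forms are used. Blood sampled at several time points. Lymphocytes counted on a hematology analyzer. Result is the reduction in circulating lymphocyte percentage versus the vehicle group at each time, averaged per group (n = 2).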

[3] = Prodrug conversion in Lewis rat blood assessed as parent compound levels at 2 mg/kg, po after 4 hrs; type: ADME, organism-based; details: in vivo, read-out: Drug metabolism
[4] = Prodrug conversion in Lewis rat blood assessed as formation phosphate metabolite at 2 mg/kg, po after 4 hrs; type: ADME, organism-based; details: in vivo
Rattus norvegicus [5] = test: Immunosuppressive activity in Lewis rat assessed as reduction in blood lymphocytes count at 2 mg/kg, po after 24 hrs relative to control; type: functional; design: scale not given: the % may be the effect or the level left; how it was run: as §2
[6] = Prodrug conversion in Lewis rat blood assessed as formation phosphate metabolite at 2 mg/kg, po after 24 hrs; type: ADME, organism-based; details: in vivo
[7] = Prodrug conversion in Lewis rat blood assessed as parent compound levels at 2 mg/kg, po after 24 hrs; type: ADME, organism-based; details: in vivo, read-out: Drug metabolism
Rattus norvegicus [8] = test: Immunosuppressive activity in Lewis rat assessed as reduction in blood lymphocytes count at 2 mg/kg, po after 48 hrs relative to control; type: functional; design: scale not given: the % may be the effect or the level left; how it was run: as §2
[9] = Prodrug conversion in Lewis rat blood assessed as parent compound levels at 2 mg/kg, po after 48 hrs; type: ADME, organism-based; details: in vivo, read-out: Drug metabolism
[10] = Prodrug conversion in Lewis rat blood assessed as formation phosphate metabolite at 2 mg/kg, po after 48 hrs; type: ADME, organism-based; details: in vivo
[11] = Half life in Lewis rat at 2 mg/kg, po after 72 hrs; type: ADME, organism-based; details: in vivo
Cardiac muscle cell [12] = test: Toxicity in human inducible pluripotent stem cell derived cardiomyocytes assessed as reduction in beating rate at 1 nM after 20 mins by multi-electrode array electrophysiology study; type: cell-based; design: scale not given: the % may be the effect or the level left; details: 0.001 µM
How it was run: (§3)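 hiPSC cardiomyocytes were grown 7 days at 7% CO2 on gelatin, then co-cultured with 10% cardiac fibroblasts for 7 days on laminin-coated 9-well MEA plates until they formed a beating monolayer. After 20-60 min equilibration at 37 °C, compound was added in maintenance medium (DMSO or NaOH vehicle below 0.1% or 30 µM). Field potentials were recorded at 10 kHz from 28 electrodes/well for at least 2 h. Reported as mean change in beating rate versus control, mean ± SD of ≥3 experiments.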

Cardiac muscle cell [13] = test: Toxicity in human inducible pluripotent stem cell derived cardiomyocytes assessed as reduction in beating rate at 10 nM after 20 mins by multi-electrode array electrophysiology study; type: cell-based; design: scale not given: the % may be the effect or the level left; details: 0.01 µM; how it was run: as §3
Mus musculus [14] = species: Mus musculus; test: Pulmonary toxicity in mouse assessed as increase in BAL protein levels up to 10 times ED50; type: organism-based; details: in vivo
Mus musculus [15] = species: Mus musculus; test: Pulmonary toxicity in mouse assessed as increase in BAL protein levels at 30 times ED50; type: organism-based; details: in vivo
Mus musculus [16] = species: Mus musculus; test: Pulmonary toxicity in mouse assessed as increase in BAL protein levels at 60 times ED50; type: organism-based; details: in vivo
Rattus norvegicus [17] = test: Immunosuppressive activity in po dosed Lewis rat assessed as reduction in blood lymphocytes after 24 hrs; type: functional; how it was run: as §2
[18] = target: Sphingosine 1-phosphate receptor 3 (Homo sapiens, UniProt Q99500); test: Agonist activity at human EDG3-Ga15-bla expressed in HEK293T cells after 45 mins by [35S]GTPgammaS binding assay; type: functional, cell-based; how it was run: as §1
Mus musculus [19] = species: Mus musculus; test: Pulmonary toxicity in mouse assessed as increase in BAL protein levels at ED50; type: organism-based; details: in vivo

Chain of Sphingosine 1-phosphate receptor 1 (P21453 whole entry): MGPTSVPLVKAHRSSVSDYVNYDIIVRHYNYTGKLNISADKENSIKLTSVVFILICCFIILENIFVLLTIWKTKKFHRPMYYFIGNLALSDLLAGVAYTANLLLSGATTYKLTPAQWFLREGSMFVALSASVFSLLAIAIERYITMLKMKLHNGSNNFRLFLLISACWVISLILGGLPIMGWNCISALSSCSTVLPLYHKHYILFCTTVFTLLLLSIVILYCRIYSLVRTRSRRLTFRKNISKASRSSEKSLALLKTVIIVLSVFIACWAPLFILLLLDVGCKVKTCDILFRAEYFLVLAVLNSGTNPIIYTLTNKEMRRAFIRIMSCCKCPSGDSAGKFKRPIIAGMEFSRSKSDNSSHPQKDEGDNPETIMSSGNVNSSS
Chain of Sphingosine 1-phosphate receptor 3 (Q99500 whole entry): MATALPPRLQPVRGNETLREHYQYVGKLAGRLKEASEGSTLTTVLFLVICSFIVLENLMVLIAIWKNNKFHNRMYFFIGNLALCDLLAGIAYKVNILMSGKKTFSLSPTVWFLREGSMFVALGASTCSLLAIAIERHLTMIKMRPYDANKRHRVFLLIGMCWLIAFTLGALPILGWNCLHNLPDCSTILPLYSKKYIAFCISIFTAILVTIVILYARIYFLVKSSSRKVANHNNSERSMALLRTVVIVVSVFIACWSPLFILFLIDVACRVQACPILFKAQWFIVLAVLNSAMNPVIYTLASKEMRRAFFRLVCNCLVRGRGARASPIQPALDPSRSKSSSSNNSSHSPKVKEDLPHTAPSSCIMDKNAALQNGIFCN

SMILES	Emax [1] [%]	concentration [3] [nM]	Drug metabolism [4] [nM]	Drug metabolism [6] [nM]	concentration [7] [nM]	concentration [9] [nM]	Drug metabolism [10] [nM]	half-life [11] [h]	EC50 [1] [µM]	EC50 [18] [µM]	Activity (Rattus norvegicus [2]) [%]	Activity (Rattus norvegicus [5]) [%]	Activity (Rattus norvegicus [8]) [%]	Activity (Cardiac muscle cell [12])	Activity (Cardiac muscle cell [13])	Activity (Mus musculus [14])	Activity (Mus musculus [15])	Activity (Mus musculus [16])	ED50 (Rattus norvegicus [17]) [mg/kg]	Activity (Mus musculus [19])
CCCCNc1nc2c(s1)-c1ccc([C@H]3CC[C@](N)(CO)C3)cc1CC2		33	570	190							37	0								
CCCCc1nc2c(s1)-c1ccc([C@H]3CC[C@](N)(CO)C3)cc1CC2		77	97	8.2	9.4	< 5	< 5	< 4			66	48	12							
CCCCCCc1nc2c(s1)-c1ccc([C@H]3CC[C@](N)(CO)C3)cc1CC2		110	140	160	66	< 10	50	35			59	82	74							
CCCCCOc1nc2c(s1)-c1ccc([C@H]3CC[C@](N)(CO)C3)cc1CC2		81	71	26	29	12	< 5	21			67	80	59							
CCCc1nc2c(s1)-c1ccc([C@H]3CC[C@](N)(CO)C3)cc1CC2		110	79	< 10	< 19			< 2			41	0								
CCCCOc1nc2ccc3cc([C@H]4CC[C@](N)(CO)C4)ccc3c2s1		28	5.1	< 5	21	12	< 5	14			65	77	59							
CCCCNc1nc2c(s1)-c1ccc([C@H]3CC[C@](N)(COP(=O)(O)O)C3)cc1CC2	49								0.13											
CCCCSc1nc2ccc3cc([C@H]4CC[C@](N)(CO)C4)ccc3c2s1		15	10	8.1	8	< 5	< 5	6			69	75	59							
CCCCCCCc1nc2c(s1)-c1ccc([C@H]3CC[C@](N)(CO)C3)cc1CC2		66	63	300	110	43	150	> 50			40	77	80							
CCCCOCCOc1nc2c(s1)-c1ccc([C@H]3CC[C@](N)(COP(=O)(O)O)C3)cc1CC2	110								0.001	0.19										
CCCCOc1nc2c(s1)-c1ccc([C@H]3CC[C@](N)(CO)C3)cc1CC2		35	34	20	7	< 5	4	5			74	68	26						1	Toxic
CCCCN(C)c1nc2c(s1)-c1ccc([C@H]3CC[C@](N)(CO)C3)cc1CC2		110			18	4.1		9			30	27	4.4							

Second part, led by results:

Emax [1] [%]	concentration [3] [nM]	Drug metabolism [4] [nM]	Drug metabolism [6] [nM]	concentration [7] [nM]	concentration [9] [nM]	Drug metabolism [10] [nM]	half-life [11] [h]	EC50 [1] [µM]	EC50 [18] [µM]	SMILES	Activity (Rattus norvegicus [2]) [%]	Activity (Rattus norvegicus [5]) [%]	Activity (Rattus norvegicus [8]) [%]	Activity (Cardiac muscle cell [12])	Activity (Cardiac muscle cell [13])	Activity (Mus musculus [14])	Activity (Mus musculus [15])	Activity (Mus musculus [16])	ED50 (Rattus norvegicus [17]) [mg/kg]	Activity (Mus musculus [19])
98										CCCCCCCc1nc2c(s1)-c1ccc([C@H]3CC[C@](N)(COP(=O)(O)O)C3)cc1CC2										
100										CCCCCCOc1nc2c(s1)-c1ccc([C@H]3CC[C@](N)(COP(=O)(O)O)C3)cc1CC2										
	87	43	10	16	< 5	< 5	5			CCCCCSc1nc2c(s1)-c1ccc([C@H]3CC[C@](N)(CO)C3)cc1CC2	72	76	44							
79										CCCc1nc2c(s1)-c1ccc([C@H]3CC[C@](N)(COP(=O)(O)O)C3)cc1CC2										
58										CCCCOc1nc2c(s1)-c1ccc([C@H]3CC[C@](N)(COP(=O)(O)O)C3)cc1CC2				16%	36%					
	48	12	19	37			6			Cc1ccc(-c2nc3c(s2)-c2ccc([C@H]4CC[C@](N)(CO)C4)cc2CC3)cc1	9.3	2.1								
	100	91	56	55	25	16	20			CCCCCc1nc2c(s1)-c1ccc([C@H]3CC[C@](N)(CO)C3)cc1CC2	33	83	56			Non-Toxic	Non-Toxic	Toxic	0.5	
58										CCCCSc1nc2c(s1)-c1ccc([C@H]3CC[C@](N)(COP(=O)(O)O)C3)cc1CC2				Toxic	Toxic					
79								0.021	> 3	CCCCCc1nc2c(s1)-c1ccc([C@H]3CC[C@](N)(COP(=O)(O)O)C3)cc1CC2				Toxic	Toxic					
	31			17	8.3		35			CCCCCOc1nc2ccc3cc([C@H]4CC[C@](N)(CO)C4)ccc3c2s1	80	80	68							
	97	39	< 5	68	< 5	< 5	4			COc1cccc(-c2nc3c(s2)-c2ccc([C@H]4CC[C@](N)(CO)C4)cc2CC3)c1	31	63	30							
	72	62	< 5	31	17	< 5	25			CCCCCCOc1nc2c(s1)-c1ccc([C@H]3CC[C@](N)(CO)C3)cc1CC2	66	82	82							
	81	260	250	78	41	160	41			CCCCCCOc1nc2ccc3cc([C@H]4CC[C@](N)(CO)C4)ccc3c2s1	73	83	86							
